Bioassay records deposited in PubChem by Broad Institute.
DENV2 CPE – inhibitors of DENV2 cytopathic effect | 1.7% of 350,000 active | DENV2-infected cells, cytopathic effect rescue, plate reader | CPE inhibition, % at 9.99 µM; in the data active means CPE inhibition above about 20%, passing the limit was not always enough; inconclusive means no clear call, values can overlap the other calls; tested in BHK-21 cells;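 further: 0% = median of neutral control wells and 100% = median of positive control wells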
E-sel inducer – E-selectin induction on HUVECs. P16581. HUVEC E-selectin immunofluorescence imaging; normalized: neutral wells 0, TNF-alpha wells 100. activation, % at 7.58 µM. 0.37% of 260,000 active. AID 686992;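 active means mean E-selectin-positive cell signal at least 10% of the positive control, reached in at least 60% of replicates, without over 20% cell loss; inconclusive means no rule given, readout overlaps actives, possibly toxicity-flagged; inactive means the rest, including those meeting only one limit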
Target sequence (P16581 whole entry, looked up): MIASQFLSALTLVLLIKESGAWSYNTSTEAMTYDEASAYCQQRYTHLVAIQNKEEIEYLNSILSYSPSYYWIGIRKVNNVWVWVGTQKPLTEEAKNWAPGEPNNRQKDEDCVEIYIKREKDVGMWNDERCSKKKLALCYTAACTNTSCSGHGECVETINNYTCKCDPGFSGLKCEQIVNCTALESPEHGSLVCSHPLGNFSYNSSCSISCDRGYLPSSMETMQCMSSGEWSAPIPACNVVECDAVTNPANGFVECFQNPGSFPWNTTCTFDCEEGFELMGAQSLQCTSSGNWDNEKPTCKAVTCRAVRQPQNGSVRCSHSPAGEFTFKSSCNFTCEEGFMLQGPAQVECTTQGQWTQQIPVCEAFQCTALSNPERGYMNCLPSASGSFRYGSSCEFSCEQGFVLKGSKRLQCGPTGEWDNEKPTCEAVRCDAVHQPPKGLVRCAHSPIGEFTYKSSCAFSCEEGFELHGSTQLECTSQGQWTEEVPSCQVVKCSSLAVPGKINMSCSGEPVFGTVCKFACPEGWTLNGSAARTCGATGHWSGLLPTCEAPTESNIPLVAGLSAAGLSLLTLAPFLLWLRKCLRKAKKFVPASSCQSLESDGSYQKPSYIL
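Test system: HUVEC | Signal: Immunofluorescence imaging | Read-out: Percent E-selectin-positive cells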
SIRT5 block – inhibitors of human sirtuin-5 desuccinylase; Purified SirT5, succinyl-peptide AMC, trypsin-coupled fluorescence; Q9NXA8; inhibition, % at 15 µM; 1.1% of 330,000 active; AID 652115; in the data active means inhibition above about 15%; inconclusive means no clear call, values can overlap the other calls
An asterisk follows results filed as active. Hits are enriched below; roughly 2.9% of the tested compounds scored in any of these assays.

For CCOC(=O)c1cccc(S(=O)(=O)N2CCCC2)c1 the results were DENV2 CPE -2, E-sel inducer 0 and SIRT5 block -3.
`COc1ccc(S(=O)(=O)N(C)C[C@H]2Oc3ccc(NS(=O)(=O)c4ccc(C)cc4)cc3CC(=O)N([C@@H](C)CO)C[C@H]2C)cc1` gave DENV2 CPE 4 and E-sel inducer 0.
For CC(=O)OCC(=O)C1(O)CCC2C3CCC4CC(O)CCC4(C)C3C(=O)CC21C (stereo not drawn) the results were DENV2 CPE 0 and SIRT5 block -2.
For O=C(NCc1ccc(F)cc1)[C@H]1[C@H](CO)[C@H]2Cn3c(cccc3=O)[C@@H]1N2CC1CCCC1 the results were DENV2 CPE 43*, E-sel inducer -1 and SIRT5 block 1.
Screening O=S(=O)(CS(=O)(=O)Oc1ccccc1)Oc1ccccc1 returned DENV2 CPE 23*, E-sel inducer 0 and SIRT5 block -3.
For COc1cc(/C=C2/C(=O)NN(c3ccc(Cl)c(Cl)c3)C2=O)cc([N+](=O)[O-])c1O the results were DENV2 CPE 16, E-sel inducer 0 and SIRT5 block 22*.
`NS(=O)(=O)c1ccc(Cl)c(C(=O)Nc2ccccc2[N+](=O)[O-])c1` gave DENV2 CPE -2 and SIRT5 block 18*.
For O=C(c1ccccc1F)N1C[C@H]2O[C@H](CNS(=O)(=O)c3ccccc3)CC[C@H]21 the results were DENV2 CPE -9 and SIRT5 block 0.
O=C(C1CC1)N1C[C@@H]2[C@H](c3ccccc31)[C@H](CO)N2C(=O)c1ccccc1 was read as DENV2 CPE 0, E-sel inducer 0 and SIRT5 block -5.
`CCOc1cc(NC(=O)c2cccs2)c(OCC)cc1NC(=O)c1cccnc1` gave DENV2 CPE 7 and SIRT5 block -1.
For Nc1cccc2cc(S(=O)(=O)O)ccc12 the results were DENV2 CPE 4, E-sel inducer 0 and SIRT5 block 57*.
For O=S(=O)(c1ccccc1)N1CC2(C1)[C@@H](c1ccccc1)[C@@H](CO)N2CCC(F)(F)F the results were DENV2 CPE -2, E-sel inducer 0 and SIRT5 block -2.
`COCC(=O)N1[C@@H](C#N)[C@H](c2ccccc2-c2cccc(F)c2)[C@@H]1CO` gave DENV2 CPE -6, E-sel inducer 0 and SIRT5 block 3.
Screening COc1ccc(S(=O)(=O)Nc2ccc3c(c2)CC(=O)N([C@@H](C)CO)C[C@H](C)[C@@H](CN(C)Cc2ccc(C(F)(F)F)cc2)O3)cc1 returned DENV2 CPE 6, E-sel inducer 0 and SIRT5 block 16*.
`Cc1ccc2c(c1)N(C(C)C(=O)NCc1cccs1)C(=O)CO2` (stereo not drawn) gave DENV2 CPE -3, E-sel inducer 0 and SIRT5 block -6.
`COC(=O)N(C)C[C@@H]1OCc2ccccc2-c2c(n(C)c3ccccc23)C(=O)N([C@H](C)CO)C[C@@H]1C` gave DENV2 CPE 12, E-sel inducer 0 and SIRT5 block 1.
Screening Cc1ccc(NC(=O)CCNS(=O)(=O)c2cccs2)cc1F returned DENV2 CPE -1 and SIRT5 block -1.
`CCCC(C(=O)NC1CCCC1)N(Cc1ccc(F)cc1)C(=O)c1snc(C(N)=O)c1N` (stereo not drawn) gave DENV2 CPE 1, E-sel inducer 0 and SIRT5 block -2.
For CNC(=O)c1c(C)[nH]c(=S)c(C#N)c1-c1ccco1 the results were DENV2 CPE -7, E-sel inducer 0 and SIRT5 block 9.
CN(Cc1ccccc1F)c1ccc(S(=O)(=O)N2CCCC2)cn1 was read as DENV2 CPE 5 and SIRT5 block 5.
For COC(=O)CSc1[nH]c2ccc(F)cc2c1[N+](=O)[O-] the results were DENV2 CPE -6 and SIRT5 block 2.
Screening CCCC(=O)Nc1ccc2c(c1)C(=O)N(C)[C@H]1CC[C@H](CC(=O)O)O[C@@H]1CO2 returned DENV2 CPE 0, E-sel inducer 0 and SIRT5 block -1.
For C[C@@H]1CN([C@H](C)CO)C(=O)c2cc(NS(=O)(=O)c3ccc(F)cc3)ccc2O[C@@H]1CN(C)S(=O)(=O)c1cccs1 the results were DENV2 CPE -4, E-sel inducer -3 and SIRT5 block 6.
Screening NC(=O)[C@H]1[C@@H]2C(=O)O[C@@H](c3ccccc3)[C@@H](c3ccccc3)N2[C@@H](c2ccccc2OCCO)[C@]12C(=O)Nc1ccccc12 returned DENV2 CPE -2 and SIRT5 block 8.
For Cn1c(=O)ccc2ccccc21 the results were DENV2 CPE -8 and SIRT5 block -1.
